Results taken from article PMC4548982 (Chembiochem : a European journal of chemical biology, 2015).
In brackets after ≈: the same amount, converted by molar mass. Entries after “also recorded” stand apart in the source; their conditions may differ.

Legend:
[1] = tested on: control (WT) E. coli ribosomes; test: EF-G-dependent translocation inhibition; type: biochemical; conditions: in vitro, WT (and A1408G) ribosomes
[2] = tested on: mutant A1408G E. coli ribosomes; test: EF-G-dependent translocation inhibition; type: biochemical; conditions: read-out: Translocation inhibition IC50, A1408G
Summary of the method: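 Ribosomes purified from the corresponding Δ7 prrn E. coli strain carrying A1408G. The extent of EF-G-dependent translocation was measured by toeprinting across various concentrations of the test aminoglycoside. IC50 was obtained by fitting the data to the Hill equation.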

E. coli Δ7 prrn WT = test: Growth inhibition of E. coli Δ7 prrn WT; type: cell-based; conditions: for antibacterial activity in words: E. coli Δ7 prrn WT compared with A1408G and G1491U strains
AAC(6′)-Ib′ = test: Relative initial rate of AME reaction, AAC; type: biochemical
ribosome = conditions: cited from earlier work
E. coli TolC (O) = test: Antibacterial MIC, E. coli TolC; type: cell-based; conditions: Escherichia coli
E. coli Δ7 prrn A1408G = test: Growth inhibition of E. coli Δ7 prrn A1408G; type: cell-based; conditions: Escherichia coli
E. coli Δ7 prrn G1491U = test: Growth inhibition of E. coli Δ7 prrn G1491U; type: cell-based; conditions: Escherichia coli

Structure (SMILES)	inhibition of translocation in words [1]	IC50 [2]	antibacterial activity in words (E. coli Δ7 prrn WT)	further results
NC[C@H]1O[C@H](O[C@H]2[C@H](O)[C@@H](O[C@H]3O[C@H](CSc4ccccc4F)[C@@H](O)[C@H](N)[C@H]3O)[C@H](N)C[C@@H]2N)[C@H](N)C[C@@H]1O [3x]	notably poorer inhibitors of translocation	310 µM		
CC(C)(C)c1ccc(SCC2OC(OC3C(N)CC(N)C(OC4OC(CN)C(O)CC4N)C3O)C(O)C(N)C2O)cc1 (stereo not shown) [3s]			virtually inactive	
CCCCCCCCCCSC[C@H]1O[C@H](O[C@@H]2[C@@H](O)[C@H](O[C@H]3O[C@H](CN)[C@@H](O)C[C@H]3N)[C@@H](N)C[C@H]2N)[C@H](O)[C@@H](N)[C@@H]1O [3d]	failed to inhibit translocation		lower activity with little-to-no h44-dependence	
CCCCCCCCCCCCCCSC[C@H]1O[C@H](O[C@@H]2[C@@H](O)[C@H](O[C@H]3O[C@H](CN)[C@@H](O)C[C@H]3N)[C@@H](N)C[C@H]2N)[C@H](O)[C@@H](N)[C@@H]1O [3f]			indistinguishably strong antibacterial activity	relative initial rate, normalized to TOB (AAC(6′)-Ib′): > 200%; inhibition of in vitro translation in words (ribosome): fails to inhibit in vitro translation
NC[C@H]1O[C@H](O[C@H]2[C@H](O)[C@@H](O[C@H]3O[C@H](CO)[C@@H](O)[C@H](N)[C@H]3O)[C@H](N)C[C@@H]2N)[C@H](N)C[C@@H]1O [TOB, tobramycin]		700 µM		MIC (E. coli TolC (O)): > 150 µg/mL; MIC (E. coli Δ7 prrn WT; Escherichia coli): 18.8 µg/mL (≈ 40.2 µM); MIC (E. coli Δ7 prrn A1408G): > 150 µg/mL; MIC (E. coli Δ7 prrn G1491U): > 150 µg/mL
CCCCCCCCCCCCCCCCSCC1OC(OC2C(N)CC(N)C(OC3OC(CN)C(O)CC3N)C2O)C(O)C(N)C1O (stereo not shown) [3g]			indistinguishably strong antibacterial activity	
CCCCCCSCC1OC(OC2C(N)CC(N)C(OC3OC(CN)C(O)CC3N)C2O)C(O)C(N)C1O (stereo not shown) [3b]			virtually inactive; also recorded: antibacterial activity is completely lost	
NCC1OC(OC2C(N)CC(N)C(OC3OC(CSc4cccc(F)c4)C(O)C(N)C3O)C2O)C(N)CC1O (stereo not shown) [3y]		210 µM		
CCCCCCCCCCCCSC[C@H]1O[C@H](O[C@@H]2[C@@H](O)[C@H](O[C@H]3O[C@H](CN)[C@@H](O)C[C@H]3N)[C@@H](N)C[C@H]2N)[C@H](O)[C@@H](N)[C@@H]1O [3e]	fails to inhibit translocation		lower activity with little-to-no h44-dependence	
CCCCCCCCCCCCCCCCCCSC[C@H]1O[C@H](O[C@@H]2[C@@H](O)[C@H](O[C@H]3O[C@H](CN)[C@@H](O)C[C@H]3N)[C@@H](N)C[C@H]2N)[C@H](O)[C@@H](N)[C@@H]1O [3h]	failed to inhibit translocation			
COc1ccccc1SC[C@H]1O[C@H](O[C@@H]2[C@@H](O)[C@H](O[C@H]3O[C@H](CN)[C@@H](O)C[C@H]3N)[C@@H](N)C[C@H]2N)[C@H](O)[C@@H](N)[C@@H]1O [3u]	notably poorer inhibitors of translocation	620 µM		
CCCCSCC1OC(OC2C(N)CC(N)C(OC3OC(CN)C(O)CC3N)C2O)C(O)C(N)C1O (stereo not shown) [3a]			biological activity indistinguishable from TOB	
